Assay results reported in ChEMBL document CHEMBL4665656, “Toxicity, bioactivity, release of HS in vivo and pharmaco-kinetics of HS-donors with thiophosphamide structure” (Eur J Med Chem, 2019).
Active and inactive are the calls of the source. The rule behind the calls is not given here.

What was measured:
[1] = Solubility of compound in water; format: physicochemical; conditions: buffer
[2] = Kinetic Solubility of compound; format: physicochemical
[3] = Induction of H2S generation assessed as Cmax Induction of H2S generation assessed as Cmax at 150 uM incubated at 37 degC and pH 7.4 by fluorescence spectrophotometry; format: functional
In short: (§1)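 Donor at 150 µM final, mixed with 200 µM sulfonyl-azide fluorescent probe in buffer/acetonitrile (1:9) at set pH. Cuvette held in a water bath at 22 °C or 37 °C, with fluorescence read three times at intervals. H2S was quantified from a Na2S standard curve (0–200 µM, probe 200 µM).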

[4] = Induction of H2S generation assessed as Cmax Induction of H2S generation assessed as Cmax at 150 uM incubated at 37 degC and pH 8 by fluorescence spectrophotometry; format: functional; in short: as §1
[5] = Induction of H2S generation assessed as Cmax at 150 uM incubated at 37 degC and pH 5 by fluorescence spectrophotometry; format: functional; in short: as §1
[6] = Induction of H2S generation assessed as Cmax at 150 uM incubated at 37 degC and pH 1.2 by fluorescence spectrophotometry; format: functional; in short: as §1
[7] = Induction of H2S generation assessed as Cmax at 150 uM incubated at 22 degC and pH 7.4 by fluorescence spectrophotometry; format: functional; in short: as §1
[8] = Induction of H2S generation assessed as Cmax at 150 uM incubated at 22 degC and pH 8 by fluorescence spectrophotometry; format: functional; in short: as §1
[9] = Induction of H2S generation assessed as Cmax at 150 uM incubated at 22 degC and pH 1.2 by fluorescence spectrophotometry; format: functional; in short: as §1
[10] = tested on: HeLa; test: Cytotoxicity in human HeLa cells assessed as growth inhibition incubated for 24 hrs by MTT assay; format: functional, cell-based
In short: (§2)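 Cells were grown in RPMI 1640 with 10% FBS at 37 °C and 10% CO2, seeded at 6×10^3 cells/well. Exposure was 24 h, with viability by MTT, in triplicate cultures. IC50 was reported as mean ± SD.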

[11] = tested on: A549; test: Cytotoxicity in human A549 cells assessed as growth inhibition incubated for 24 hrs by MTT assay; format: functional, cell-based; conditions: A549, 24 h; in short: as §2
[12] = tested on: HepG2; test: Cytotoxicity in human HePG2 cells assessed as growth inhibition incubated for 24 hrs by MTT assay; format: functional, cell-based; conditions: HepG2, 24 h; in short: as §2
[13] = tested on: MCF7; test: Cytotoxicity in human MCF-7 cells assessed as growth inhibition incubated for 24 hrs by MTT assay; format: functional, cell-based; conditions: MCF7, 24 h; in short: as §2
[14] = tested on: HT-29; test: Cytotoxicity in human HT-29 cells assessed as growth inhibition incubated for 24 hrs by MTT assay; format: functional, cell-based; conditions: HT-29, 24 h; in short: as §2
[15] = tested on: WI-38; test: Cytotoxicity in human W138 cells assessed as growth inhibition incubated for 24 hrs by MTT assay; format: cell-based; conditions: WI-38, 24 h; in short: as §2
[16] = tested on: RAW264.7; test: Anti-inflammatory activity in mouse RAW264.7 cells assessed as inhibition of LPS-induced IL-10 production at 20 uM preincubated for 4 hr followed by LPS addition and measured after 24 hrs; format: functional, cell-based
In short: (§3)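 RAW264.7 cells given LPS 1 µg/mL with compound for 24 h, then lysed in RIPA and centrifuged. Protein was set to 0.1 mg/mL by BCA and mouse cytokine levels measured by sandwich ELISA kit. Four parallel groups, mean ± SD.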

[17] = tested on: RAW264.7; test: Anti-inflammatory activity in mouse RAW264.7 cells assessed as inhibition of LPS-induced TNFalpha production at 20 uM preincubated for 4 hr followed by LPS addition and measured after 24 hrs relative to control; format: functional, cell-based; in short: as §3
[18] = Cytotoxicity against mouse RAW264.7 cells assessed as cell viability at 20 to 100 microM after 24 hrs by MTT assay; format: cell-based; conditions: dose 20-100 µM, read-out: Activity
In short: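 RAW264.7 macrophages in high-glucose DMEM with 10% heat-inactivated FBS, 37 °C, 5% CO2. LPS 1 µg/mL with or without compound (20 and 100 µM) for 24 h. Then MTT 4 h, formazan dissolved in DMSO, A570, expressed as % of control.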

[19] = tested on: RAW264.7; test: Anti-inflammatory activity in mouse RAW264.7 cells assessed as inhibition of LPS-induced NO production preincubated for 4 hr followed by LPS addition and measured after 24 hrs relative to control; format: functional, cell-based; conditions: dose 100.0 µM, time 28.0 hrs
In short: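 RAW264.7 cells exposed to LPS 1 µg/mL with compound (20 and 100 µM) for 24 h. Nitrite in medium measured by Griess reagent, […], against a sodium nitrite standard curve (0–100 µM). Four parallel groups, mean ± SD.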

[20] = Cytotoxicity against rat H9C2 cells assessed as cell viability at 100 uM measured after 24 hrs by MTT assay; format: cell-based; conditions: read-out: Activity
[21] = Induction of H2S generation assessed as half life at 150 uM incubated at 22 degC and pH 1.2 by fluorescence spectrophotometry; format: functional; in short: as §1
[22] = Induction of H2S generation assessed as half life at 150 uM incubated at 22 degC and pH 5 by fluorescence spectrophotometry; format: functional; in short: as §1
[23] = Induction of H2S generation assessed as half life at 150 uM incubated at 22 degC and pH 7.4 by fluorescence spectrophotometry; format: functional; in short: as §1
[24] = Induction of H2S generation assessed as half life at 150 uM incubated at 22 degC and pH 8 by fluorescence spectrophotometry; format: functional; in short: as §1
[25] = Induction of H2S generation assessed as half life at 150 uM incubated at 37 degC and pH 1.2 by fluorescence spectrophotometry; format: functional; in short: as §1
[26] = Induction of H2S generation assessed as half life at 150 uM incubated at 37 degC and pH 5 by fluorescence spectrophotometry; format: functional; in short: as §1
[27] = Induction of H2S generation assessed as half life at 150 uM incubated at 37 degC and pH 7.4 by fluorescence spectrophotometry; format: functional; in short: as §1
[28] = Induction of H2S generation assessed as half life at 150 uM incubated at 37 degC and pH 8 by fluorescence spectrophotometry; format: functional; in short: as §1
[29] = Induction of H2S generation assessed as Cmax at 150 uM incubated at 22 degC and pH 5 by fluorescence spectrophotometry; format: functional; in short: as §1

Row | Compound | Cmax [3] | Cmax [4] | Cmax [5] | Cmax [6] | Cmax [7] | Cmax [8] | Cmax [9] | IC50 [10] | IC50 [11] | IC50 [12] | IC50 [13] | IC50 [14] | IC50 [15] | T1/2 [21] | T1/2 [22] | T1/2 [23] | T1/2 [24] | T1/2 [25] | T1/2 [26] | T1/2 [27] | other results
1 | O=C([O-])CNP([O-])(=S)c1ccccc1.[Li+].[Li+] (stereo not given) | 102 µM | 101 µM | 103 µM | 103 µM | 99.5 µM | 99.4 µM | 101 µM | 913 µM | 378 µM | 771 µM | 876 µM | 912 µM | 508 µM | 2.94 min | 3.19 min | 4.93 min | 6.44 min | 2.17 min | 2.41 min | 3.66 min | solubility [1]: Soluble; Kinetic_solubility [2]: Soluble; Activity [16]: Active; Activity [17]: Active; viability at 24 h [18]: 70%; Activity [19]: Dose-dependent effect; viability at 24 h, 100 µM [20]: > 90%; T1/2 [28]: 5.57 min
2 | S=P1(c2ccccc2)OCCO1 | 29.1 µM | 35.7 µM | 35.7 µM | 35.7 µM | 27.7 µM | 27.5 µM | 28.4 µM | 679 µM | 679 µM | 804 µM | 748 µM | 882 µM | 381 µM | 25.4 min | 25.1 min | 26.6 min | 26.5 min | 25.8 min | 27.9 min | 25.9 min | Cmax [29]: 27.9 µM; T1/2 [28]: 25 min
